Data published in ChEMBL document CHEMBL2396655, “Design, synthesis, and biological evaluation of (E)-N-aryl-2-arylethenesulfonamide analogues as potent and orally bioavailable microtubule-targeted anticancer agents” (J Med Chem, 2013).
Values after ≈ are worked out from the molar mass of the structure shown.

Key:
K562 = experiment: Cytotoxicity against human K562 cells after 96 hrs by trypan blue exclusion assay; assay type: functional, cell-based; details: for IC50: K562, 96 h
How it was run: (§1)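 Cells were grown in DMEM or RPMI with 10% FBS and plated at 2.5×10⁴ cells/well in 12-well dishes. Compounds were added 24 h later at various concentrations. After 96 h, viable cells were counted by trypan blue exclusion from duplicate wells. Results are the mean of two independent experiments.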

DU-145 = experiment: Cytotoxicity against human DU145 cells after 96 hrs by trypan blue exclusion assay; assay type: functional, cell-based; details: for IC50: DU-145, 96 h; how it was run: as §1
[1] = Solubility of the compound in water; assay type: physicochemical

solubility [1] [µg/mL] | Structure (SMILES) | Activity (K562) | IC50 (K562) [µM] | Activity (DU-145) | IC50 (DU-145) [µM]
– | COc1ccc(NS(=O)(=O)/C=C/c2c(OC)cc(OCCCC(=O)O)cc2OC)cc1[N+](=O)[O-] | Dose-dependent effect | 100 | Dose-dependent effect | 100
– | COC(=O)C(Nc1cc(NS(=O)(=O)/C=C/c2c(OC)cc(OC)cc2OC)ccc1OC)c1ccccc1 (stereo not given) | Dose-dependent effect | 2.5 | Dose-dependent effect | 2.5
– | COc1ccc(/C=C/S(=O)(=O)Nc2ccc(OC)cc2)cc1 | Dose-dependent effect | 5 | Dose-dependent effect | 5
– | COc1ccc(NS(=O)(=O)/C=C/c2ccc(OC)cc2OC)cc1 | Dose-dependent effect | 15 | Dose-dependent effect | 15
10000 (≈ 18.9 mM) | COc1cc(OC)c(/C=C/S(=O)(=O)Nc2ccc(OC)c(NC(C(=O)O)c3ccccc3)c2)c(OC)c1 (stereo not given) | Dose-dependent effect | 0.3 | Dose-dependent effect | 0.075
10000 (≈ 18.3 mM) | COc1cc(OC)c(/C=C/S(=O)(=O)Nc2ccc(OC)c(NC(C(=O)O)c3ccc(F)cc3)c2)c(OC)c1 (stereo not given) | Dose-dependent effect | 0.02 | Dose-dependent effect | 0.075
– | O=S(=O)(/C=C/c1ccccc1)Nc1ccc(Cl)cc1 | Dose-dependent effect | 20 | Dose-dependent effect | 20
– | COc1ccc(NS(=O)(=O)/C=C/c2cc(OC)c(OC)c(OC)c2)cc1N | Dose-dependent effect | 15 | Dose-dependent effect | 35
– | COC(=O)C(C)(C)Nc1cc(NS(=O)(=O)/C=C/c2c(OC)cc(OC)cc2OC)ccc1OC | Dose-dependent effect | 0.3 | Dose-dependent effect | 0.2
– | COc1ccc(NS(=O)(=O)/C=C/c2c(OC)cc(OCCCC(=O)O)cc2OC)cc1O | Dose-dependent effect | 10 | Dose-dependent effect | 10
– | COc1cc(OC)c(/C=C/S(=O)(=O)Nc2ccc(F)c([N+](=O)[O-])c2)c(OC)c1 | Dose-dependent effect | 75 | Dose-dependent effect | 100
– | COc1ccc(NS(=O)(=O)/C=C/c2c(OC)cccc2OC)cc1 | Dose-dependent effect | 5 | Dose-dependent effect | 0.375
– | COc1cc(OC)c(/C=C/S(=O)(=O)Nc2ccc(OC)c([N+](=O)[O-])c2)c(OC)c1 | Dose-dependent effect | 1 | Dose-dependent effect | 2.5
– | COc1ccc(NS(=O)(=O)/C=C/c2cc(OC)c(OC)c(OC)c2)cc1[N+](=O)[O-] | Dose-dependent effect | 75 | Dose-dependent effect | 75
– | COc1ccc(NS(=O)(=O)/C=C/c2c(F)c(F)c(F)c(F)c2F)cc1F | Dose-dependent effect | 10 | Dose-dependent effect | 10
– | COc1ccc(NS(=O)(=O)/C=C/c2cc(OC)c(OC)c(OC)c2)cc1 | Dose-dependent effect | 35 | Dose-dependent effect | 35
– | COc1cc(OC)c(/C=C/S(=O)(=O)Nc2ccc(OC)c(OP(=O)(O)O)c2)c(OC)c1 | Dose-dependent effect | 0.0075 | Dose-dependent effect | 0.04
– | COc1ccc(NS(=O)(=O)/C=C/c2c(F)c(F)c(F)c(F)c2F)cc1 | Dose-dependent effect | 5 | Dose-dependent effect | 10
– | COC(=O)C(Nc1cc(NS(=O)(=O)/C=C/c2c(OC)cc(OC)cc2OC)ccc1OC)c1ccc(Br)cc1 (stereo not given) | Dose-dependent effect | 1 | Dose-dependent effect | 7.5
10000 (≈ 16.5 mM) | COc1cc(OC)c(/C=C/S(=O)(=O)Nc2ccc(OC)c(NC(C(=O)O)c3ccc(Br)cc3)c2)c(OC)c1 (stereo not given) | Dose-dependent effect | 0.075 | Dose-dependent effect | 0.25
– | COc1cc(OC)c(/C=C/S(=O)(=O)Nc2cc([N+](=O)[O-])c(OC)c([N+](=O)[O-])c2)c(OC)c1 | Dose-dependent effect | 10 | Dose-dependent effect | 10
– | COc1ccc(/C=C/S(=O)(=O)Nc2c(F)c(F)c(F)c(F)c2F)cc1N | Dose-dependent effect | 35 | Dose-dependent effect | 35
– | COc1ccc(NS(=O)(=O)/C=C/c2c(F)cc(F)cc2F)cc1 | Dose-dependent effect | 15 | Dose-dependent effect | 75

solubility [1] [µg/mL] | Structure (SMILES) | Activity (K562) | IC50 (K562) [µM] | Activity (DU-145) | IC50 (DU-145) [µM]
– | COC(=O)C(Nc1cc(NS(=O)(=O)/C=C/c2c(OC)cc(OC)cc2OC)ccc1OC)c1ccc(F)cc1 (stereo not given) | Dose-dependent effect | 2.5 | Dose-dependent effect | 2.5
10000 (≈ 17.8 mM) | COc1cc(OC)c(/C=C/S(=O)(=O)Nc2ccc(OC)c(NC(C(=O)O)c3ccc(Cl)cc3)c2)c(OC)c1 (stereo not given) | Dose-dependent effect | 0.015 | Dose-dependent effect | 0.075
– | COc1ccc(NS(=O)(=O)/C=C/c2c(OC)cc(OCCCC(=O)O)cc2OC)cc1N | Dose-dependent effect | 10 | Dose-dependent effect | 10
– | COc1ccc(NS(=O)(=O)/C=C/c2c(F)c(F)c(F)c(F)c2F)cc1N | Dose-dependent effect | 75 | Dose-dependent effect | 75
– | COc1ccc(NS(=O)(=O)/C=C/c2c(OC)cc(O)cc2OC)cc1 | Dose-dependent effect | 10 | Dose-dependent effect | 10
– | COc1ccc(/C=C/S(=O)(=O)Nc2c(F)c(F)c(F)c(F)c2F)cc1[N+](=O)[O-] | Dose-dependent effect | 75 | Dose-dependent effect | 100
– | O=S(=O)(/C=C/c1c(F)c(F)c(F)c(F)c1F)Nc1c(F)c(F)c(F)c(F)c1F | Dose-dependent effect | 35 | Dose-dependent effect | 35
– | COc1cc(OC)c(/C=C/S(=O)(=O)Nc2ccc(OC)c(OC(=O)C(C)(C)C3=C(C)C(=O)C=C(C)C3=O)c2)c(OC)c1 | Dose-dependent effect | 0.008 | Dose-dependent effect | 0.009
– | COC(=O)CNc1cc(NS(=O)(=O)/C=C/c2c(OC)cc(OC)cc2OC)ccc1OC | Dose-dependent effect | 0.35 | Dose-dependent effect | 0.35
– | COc1ccc(/C=C/S(=O)(=O)Nc2c(OC)cc(OC)cc2OC)cc1 | Dose-dependent effect | 2.5 | Dose-dependent effect | 7.5
– | COc1cc(OC)c(/C=C/S(=O)(=O)Nc2ccc(F)c(N)c2)c(OC)c1 | Dose-dependent effect | 5 | Dose-dependent effect | 10
– | COc1ccc(/C=C/S(=O)(=O)Nc2ccc(F)cc2)cc1 | Dose-dependent effect | 10 | Dose-dependent effect | 10
– | COC(=O)C(C)Nc1cc(NS(=O)(=O)/C=C/c2c(OC)cc(OC)cc2OC)ccc1OC (stereo not given) | Dose-dependent effect | 0.3 | Dose-dependent effect | 0.1
– | O=S(=O)(/C=C/c1ccc(Br)cc1)Nc1ccc(F)cc1 | Dose-dependent effect | 10 | Dose-dependent effect | 10
– | COc1cc(OC)c(/C=C/S(=O)(=O)Nc2ccc(OC)c(F)c2)c(OC)c1 | Dose-dependent effect | 0.075 | Dose-dependent effect | 0.2
10000 (≈ 21.4 mM) | COc1cc(OC)c(/C=C/S(=O)(=O)Nc2ccc(OC)c(NC(C)C(=O)O)c2)c(OC)c1 (stereo not given) | Dose-dependent effect | 0.008 | Dose-dependent effect | 0.04
– | O=S(=O)(/C=C/c1ccccc1)Nc1ccccc1 | Dose-dependent effect | 10 | Dose-dependent effect | 10
– | COc1ccc(NS(=O)(=O)/C=C/c2ccccc2OC)cc1 | Dose-dependent effect | 5 | Dose-dependent effect | 5
– | COc1cc(OC)c(/C=C/S(=O)(=O)Nc2cc(N)c(OC)c(N)c2)c(OC)c1 | Dose-dependent effect | 7.5 | Dose-dependent effect | 2.5
– | COc1ccc(/C=C/S(=O)(=O)Nc2ccc(OC)c(F)c2)cc1 | Dose-dependent effect | 1 | Dose-dependent effect | 5
– | COc1ccc(NS(=O)(=O)/C=C/c2c(F)c(F)c(F)c(F)c2F)cc1[N+](=O)[O-] | Dose-dependent effect | 100 | Dose-dependent effect | 100
– | COC(=O)C(Nc1cc(NS(=O)(=O)/C=C/c2c(OC)cc(OC)cc2OC)ccc1OC)c1ccc(Cl)cc1 (stereo not given) | Dose-dependent effect | 2.5 | Dose-dependent effect | 5
